Laboratory results taken from article PMC3076219 (European journal of immunology, 2009).

Experiments:
CXCR2 [1] = test: CXCR2 surface expression on neutrophils, flow cytometry; type: cell-based, human; settings: 3h; for CXCR2 surface expression, chemokine treated: 1 nM, 5 nM, 10 nM (50 nM), Fig. 2E-G
CXCR1 [2] = test: CXCR1 surface expression on neutrophils, flow cytometry; type: cell-based, human; settings: 3h; for CXCR1 down-regulation at higher dose: 50 nM; for CXCR1 surface expression, chemokine treated: 1 nM, 5 nM, 10 nM (50 nM), Fig. 2E-G
Outline: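 Human blood neutrophils were isolated by dextran sedimentation and Ficoll (>95% CD16+) and held at 5×10^6/mL in RPMI 1640 with 1% FBS. They were treated 3h with a dose series (test peptide 1–10 µM; chemokines 1, 5, 10, 50 nM) or with 5 µM for 0.5–3h. Cells were blocked in 10% human serum and stained with anti-CXCR1-APC/anti-CXCR2-FITC or anti-P2X7-FITC, plus anti-CD16. Read-out was flow cytometry GMFI.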

CXCR2 [3] = test: CXCR2 surface expression on monocytes; type: cell-based, human; settings: Supporting information Fig. 2
neutrophils [4] = test: Calcium mobilization of neutrophils; type: cell-based, human; settings: ATP 5 µM; for [Ca2+]i time of decline to baseline: fMLF 100 nM, CXCL8 10 nM, Fig. 3A
neutrophils [5] = test: Cross-desensitization of calcium mobilization of neutrophils; type: cell-based, human; settings: for cross-desensitization of response to fMLF by LL-37, CXCL7, CXCL1: data not shown
THP-1 cells = test: Calcium mobilization in THP-1 cells; type: cell-based; settings: THP-1; Fig. 7C
Outline: (§1)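 Peripheral blood monocytes (kit-isolated from PBMC, CD14-checked) or THP-1 cells at 10^7/mL were loaded with 5 µM Indo-1-AM for 7 min at 37 °C, then held 10 min at RT and washed in cold PBS. Cells were run at 2×10^6/mL in KRP (PBS, 1.5 mM CaCl2, 1.5 mM MgSO4). After baseline they got a first stimulus, then a second. Flow cytometry used 351 nm excitation and the 405:485 nm ratio, gating live cells. Three independent experiments.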

monocytes [6] = test: Calcium mobilization in monocytes; type: cell-based, human; settings: ATP or WKYMVm first, then LL-37; Fig. 7D
Outline: as §1

monocytes [7] = test: Migration of monocytes, 24-well Transwell; type: cell-based, human; settings: LL-37 5 µM, CXCL1 50 nM, WKYMVm 5 µM, ATP 50 µM, BzATP 50 µM; 90 min, 37°C; Fig. 7F
Outline: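 CFSE-labelled monocytes or THP-1 cells (5 µM, 5 min RT) at 2×10^6/mL in phenol-red-free RPMI 1640 with 1% FBS went in the Transwell upper chamber (3-µm pores). Stimuli in the lower chamber included CXCL1 50 nM, WKYMVm 5 µM and ATP/BzATP 50 µM. Cells were used with or without 20 min preincubation with 10 µM CXCR2 antagonist. Incubation at 37 °C lasted 90 min for monocytes and 2 h for THP-1. Lower-well cells were read at 495 nm against a standard curve, in quadruplicate.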

P2X7 = P2X7 receptor blockers; monocytes; ref [14]; cited from earlier work
[8] = system: 125I-CXCL8 specific binding sites on neutrophils (CXCR1/2); test: Competition with 125I-CXCL8 for binding to neutrophils; design: species or system human; settings: 1.25 nM 125I-CXCL8, 2h on ice, triplicate, dose-dependent, Fig. 5B
CXCR2 [9] = test: Calcium mobilization in HEK293/CXCR2 cells; type: cell-based, human; settings: Indo-1; Fig. 7A-B
Outline: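 They were washed in cold PBS, pelleted at 200 × g for 10 min at 4 °C, and resuspended in PBS with Ca/Mg. […] [Ca2+]i was read as the 405:485 nm ratio by flow cytometry, gating on living cells.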

CXCR1 [10] = test: Calcium mobilization in HEK293/CXCR1 cells; type: cell-based, human; settings: Indo-1; Fig. 7A-B
Outline: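 CXCR1-transfected HEK293 cells were loaded with 5 µM Indo-1-AM in 5 µM pluronic F-127/PBS for 30 min at RT. They were washed in cold PBS, spun at 200 × g for 10 min at 4 °C and suspended in PBS with calcium and magnesium. Stimulation followed baseline recording. Flow cytometric [Ca2+]i was read as the 405:485 nm emission ratio with 351 nm excitation. Three independent experiments.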

CXCR2 [11] = test: Confocal analysis of CXCR2 internalization in neutrophils; type: cell-based, human; settings: 37°C
Outline: (§2)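 Neutrophils came from citrated donor blood by dextran sedimentation and Ficoll gradient. […] Cells were fixed in 2% paraformaldehyde, permeabilised with saponin and blocked with human serum. Anti-CXCR1 or anti-CXCR2 mAb (4°C), then Alexa 488 anti-mouse IgG, DAPI mount, confocal imaging; three independent experiments.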

CXCR1 [12] = test: Confocal analysis of CXCR1 internalization in neutrophils; type: cell-based, human; settings: 37°C
Outline: as §2

[13] = system: CXCR2 transfected HEK293 cells; test: Secondary necrosis of CXCR2 transfected HEK293 cells; type: cell-based; settings: Supporting information Fig. 4
[14] = system: CXCR1 transfected HEK293 cells; test: Secondary necrosis of CXCR1 transfected HEK293 cells; type: cell-based; settings: Supporting information Fig. 4
CXCR2 [15] = settings: ref [33], [34]; cited from earlier work
CXCR1 [16] = settings: ref [33], [34]; cited from earlier work
[17] = ATP 30 µM, 300 µM, 3000 µM, Fig. 2C
[18] = CXCL7 50 nM or CXCL1 50 nM, 60 min, data not shown
[19] = LL-37 5 µM or CXCL8 50 nM, 1 h, Fig. 8
[20] = fMLF 50 nM, 100 nM, 200 nM, Fig. 2A

## Nc1ncnc2c1ncn2[C@@H]1O[C@H](COP(=O)(O)OP(=O)(O)OP(=O)(O)O)[C@@H](O)[C@H]1O [ATP, reference compound]
CXCR2 [1]; [17]
  CXCR2 surface expression: no down-regulation of either CXCR1 or CXCR2
CXCR1 [2]; [17]
  CXCR1 surface expression: no down-regulation of either CXCR1 or CXCR2
CXCR2 [3]
  CXCR2 down-regulation on monocytes: but not ATP or BzATP, all down-regulate CXCR2
Neutrophils [4]
  [Ca2+]i time of decline to baseline: ≤ 200 s
Neutrophils [4]; PBS without calcium and magnesium, LL-37 5 µM, WKYMVm 5 µM, Fig. 3C
  calcium flux response in the absence of extracellular Ca2+: only the WKYMVm peptide is capable of generating a calcium flux response
Neutrophils [5]; ATP first, then LL-37, Supporting information Fig. 3A-B
  cross-desensitization of LL-37 response by ATP: unable to block calcium mobilization stimulated by LL-37 in neutrophils
THP-1 cells
  block of LL-37 induced calcium mobilization by ATP / BzATP: able to partially block
Monocytes [6]
  cross-block of LL-37 stimulated calcium mobilization in monocytes: neither ATP nor WKYMVm cross-block LL-37 stimulated calcium mobilization
Monocytes [7]
  stimulation of migration of monocytes: only LL-37 stimulated migration of monocytes

## Nc1ncnc2c1ncn2[C@@H]1O[C@H](COP(=O)(O)OP(=O)(O)OP(=O)(O)O)[C@@H](OC(=O)c2ccc(C(=O)c3ccccc3)cc2)[C@H]1O [BzATP]
CXCR2 [3]
  CXCR2 down-regulation on monocytes: but not ATP or BzATP, all down-regulate CXCR2
THP-1 cells
  block of LL-37 induced calcium mobilization by ATP / BzATP: not BzATP was able to partially block
Monocytes [7]
  stimulation of migration of monocytes: only LL-37 stimulated migration of monocytes

## CN([C@@H](Cc1ccc(OS(=O)(=O)c2cccc3cnccc23)cc1)C(=O)N1CCN(c2ccccc2)CC1)S(=O)(=O)c1cccc2cnccc12 [KN62]
P2X7
  block of LL-37-induced release of IL-1β: did not completely block the release of IL-1β

## Nc1ncnc2c1ncn2[C@@H](C=O)O[C@@H](C=O)COP(=O)(O)OP(=O)(O)OP(=O)(O)O [oxATP]
P2X7
  block of LL-37-induced release of IL-1β: did not completely block the release of IL-1β

## CXCL1: recombinant human chemokine, predominantly CXCR2 specific
CXCR2 [1]
  CXCR2 surface expression, chemokine treated: down-regulated CXCR2 but not CXCR1 in a limited dose-dependent manner
CXCR1 [2]
  CXCR1 down-regulation at higher dose: down-regulate CXCR1 at higher doses
  CXCR1 surface expression, chemokine treated: down-regulated CXCR2 but not CXCR1
CXCR2 [3]
  CXCR2 down-regulation on monocytes: down-regulate CXCR2
Neutrophils [5]
  cross-desensitization of response to fMLF by LL-37, CXCL7, CXCL1: do not cross-sensitize fMLF stimulation
[8]; 2×10^6 cells
  maximum competition of 125I-CXCL8 binding: around 50%
[8]
  displacement of 125I-CXCL8: partly displace
CXCR2 [9]
  calcium mobilization in CXCR2 transfected HEK293 cells: weak but similar patterns of calcium mobilization
CXCR1 [10]
  calcium mobilization in CXCR1 transfected HEK293 cells: only CXCL8 gave a response
Monocytes [7]
  stimulation of migration of monocytes: only LL-37 stimulated migration of monocytes
CXCR2 [11]; [18]
  CXCR2 translocation (internalization): caused only CXCR2 receptor translocation to the cytoplasm
CXCR1 [12]; [18]
  CXCR1 translocation (internalization): caused only CXCR2 receptor translocation to the cytoplasm
[13]
  generation of secondary necrotic cells, HEK293/CXCR2: not with CXCL1
[14]
  generation of secondary necrotic cells, HEK293/CXCR1: not with CXCL1
CXCR2 [15]
  affinity for CXCR2: high affinity

## CXCL2: CXC chemokine
CXCR2 [15]
  affinity for CXCR2: high affinity

## CXCL3: CXC chemokine
CXCR2 [15]
  affinity for CXCR2: high affinity

## CXCL5: CXC chemokine
CXCR2 [15]
  affinity for CXCR2: high affinity

## CXCL6: CXC chemokine
CXCR2 [15]
  affinity for CXCR2: high affinity
CXCR1 [16]
  affinity for CXCR1: high affinity

## CXCL8: recombinant human chemokine that binds both CXCR1/2
CXCR2 [1]
  CXCR2 surface expression, chemokine treated: significantly down-regulated both CXCR1 and CXCR2
CXCR1 [2]
  CXCR1 surface expression, chemokine treated: significantly down-regulated both CXCR1 and CXCR2
CXCR2 [3]
  CXCR2 down-regulation on monocytes: down-regulate CXCR2
Neutrophils [4]
  [Ca2+]i time of decline to baseline: less than 100 s
Neutrophils [5]; CXCL8 10 nM first, CXCL1 10 nM 160 s later, Fig. 4C
  cross-desensitization of response to CXCL1: completely blocked
Neutrophils [5]; CXCL8 10 nM first, CXCL7 10 nM 160 s later, Fig. 4B
  cross-desensitization of response to CXCL7: completely blocked
Neutrophils [5]; CXCL8 10 nM first, LL-37 5 µM 160 s later, Fig. 4A
  cross-desensitization of response to LL-37: completely blocked
Neutrophils [5]; CXCL8 10 nM first, fMLF 100 nM 160 s later, Fig. 4D
  cross-desensitization of response to fMLF: failed to cross-sensitize fMLF stimulation
CXCR2 [9]
  calcium mobilization in CXCR2 transfected HEK293 cells: weak but similar patterns of calcium mobilization
CXCR1 [10]
  calcium mobilization in CXCR1 transfected HEK293 cells: gave a response
CXCR2 [11]; [19]
  CXCR2 translocation (internalization): translocation of both CXCR1 and CXCR2 to the cytoplasm
CXCR1 [12]; [19]
  CXCR1 translocation (internalization): translocation of both CXCR1 and CXCR2 to the cytoplasm
CXCR2 [15]
  affinity for CXCR2: high affinity
CXCR1 [16]
  affinity for CXCR1: high affinity

## fMLF [reference compound]
CXCR2 [1]; [20]
  CXCR2 surface expression: caused down-regulation of both CXCR2 and CXCR1 expression with similar kinetics
CXCR1 [2]; [20]
  CXCR1 surface expression: caused down-regulation of both CXCR2 and CXCR1 expression with similar kinetics
Neutrophils [4]
  [Ca2+]i time of decline to baseline: ≤ 200 s

B1: CXCL7: recombinant human chemokine, rather CXCR2 specific (protein, UniProt P02775 59-128, looked up)
Neutrophil-activating peptide …: AELRCMCIKTTSGIHPKNIQSLEVIGKGTHCNQVEVIATLKDGRKICLDPDAPRIKKIVQKKLAGDESAD
modifications: Neutrophil-activating peptide 2
CXCR1 [2]
  CXCR1 down-regulation at higher dose: down-regulate CXCR1 at higher doses
  CXCR1 surface expression, chemokine treated: less discriminatory towards CXCR2 compared to LL-37
Neutrophils [5]
  cross-desensitization of response to fMLF by LL-37, CXCL7, CXCL1: do not cross-sensitize fMLF stimulation
CXCR2 [11]; [18]
  CXCR2 translocation (internalization): caused only CXCR2 receptor translocation to the cytoplasm
CXCR1 [12]; [18]
  CXCR1 translocation (internalization): caused only CXCR2 receptor translocation to the cytoplasm
CXCR2 [15]
  affinity for CXCR2: high affinity
